Data published in ChEMBL document CHEMBL1143847, “Competitive inhibitors of the CphA metallo-beta-lactamase from Aeromonas hydrophila” (Antimicrob Agents Chemother, 2007).

Experiments:
[1] = target: Beta-lactamase (Aeromonas hydrophila) (UniProt Q44079); experiment: Ratio of Kcat to Km for Aeromonas hydrophila beta lactamase CphA at pH 9.0
How it was run: (§1)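 Wild-type CphA kinetics with imipenem as substrate, measured in a mixed buffer adjusted to the stated pH with HCl or NaOH. The buffer held 40 mM sodium acetate, 20 mM each of cacodylate, MOPS, TAPS, CHES and CAPS, and 20 μg/ml BSA. Runs were at 30°C in thermostatted cells. Km and kcat came from initial rates. At pH 10 only kcat/Km was taken, because imipenem hydrolyses spontaneously.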

[2] = target: Beta-lactamase (Aeromonas hydrophila) (UniProt Q44079); experiment: Ratio of Kcat to Km for Aeromonas hydrophila beta lactamase CphA at pH 10.0; how it was run: as §1
[3] = target: Beta-lactamase (Aeromonas hydrophila) (UniProt Q44079); experiment: Ratio of Kcat to Km for Aeromonas hydrophila beta lactamase CphA at pH 8.0; how it was run: as §1
[4] = target: Beta-lactamase (Aeromonas hydrophila) (UniProt Q44079); experiment: Ratio of Kcat to Km for Aeromonas hydrophila beta lactamase CphA at pH 7.0; how it was run: as §1
[5] = Inhibition of metallo beta lactamase VIM4 assessed as residual enzyme activity at 100 uM
Fluoribacter gormanii = experiment: Inhibition of Legionella gormani beta lactamase metallo FEZ1 expressed in Escherichia coli assessed as residual enzyme activity at 100 uM
How it was run: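 Purified enzyme (0.03–0.7 nM) in 20 mM HEPES pH 7.0 with 20 μg/ml BSA was preincubated 30 min at room temperature with 100 μM inhibitor, diluted from 10 mM DMSO stock. Nitrocefin (100 μM) was then added and the initial hydrolysis rate measured. Residual activity is the mean (±SD) of three samples as percent of the uninhibited rate.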

[6] = target: Metallo beta-lactamase (Pseudomonas aeruginosa) (UniProt Q6TUJ4); experiment: Inhibition of Pseudomonas aeruginosa 101/1477 metallo beta lactamase IMP1 expressed in Escherichia coli assessed as residual enzyme activity at 100 uM in absence of zinc
Sequence of Metallo beta-lactamase (Pseudomonas aeruginosa) (Q6TUJ4 as listed by the source): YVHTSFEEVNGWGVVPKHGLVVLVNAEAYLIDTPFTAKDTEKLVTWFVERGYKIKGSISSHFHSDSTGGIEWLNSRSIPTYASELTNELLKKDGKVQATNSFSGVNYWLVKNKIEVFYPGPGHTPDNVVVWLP

[7] = target: Metallo beta-lactamase (Pseudomonas aeruginosa) (UniProt Q6TUJ4); experiment: Inhibition of Pseudomonas aeruginosa 101/1477 metallo beta lactamase IMP1 expressed in Escherichia coli assessed as residual enzyme activity at 100 uM in presence of zinc chloride
How it was run: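 IMP-1 at 0.03–0.7 nM was preincubated 30 min at room temperature with 100 μM inhibitor in 20 mM HEPES pH 7.0 with 20 μg/ml BSA plus 100 μM ZnCl2. The reaction was then started with 100 μM imipenem. The initial rate of three samples was taken as mean percent of the rate without inhibitor ± SD.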

[8] = target: Beta-lactamase L1 (Stenotrophomonas maltophilia) (UniProt P52700); experiment: Inhibition of Stenotrophomonas maltophilia metallo beta lactamase L1 assessed as residual enzyme activity at 100 uM
Sequence of Beta-lactamase L1 (Stenotrophomonas maltophilia) (P52700 34-290 limits assumed): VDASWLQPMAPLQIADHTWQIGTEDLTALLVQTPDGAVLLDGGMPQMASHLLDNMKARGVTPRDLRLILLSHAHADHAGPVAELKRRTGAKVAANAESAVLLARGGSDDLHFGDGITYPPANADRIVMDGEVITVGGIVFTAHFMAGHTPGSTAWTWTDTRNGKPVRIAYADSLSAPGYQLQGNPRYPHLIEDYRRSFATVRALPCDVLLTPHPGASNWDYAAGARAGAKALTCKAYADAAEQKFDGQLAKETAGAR

[9] = Inhibition of metallo beta lactamase VIM2 assessed as residual enzyme activity at 100 uM
Bacillus cereus = experiment: Inhibition of Bacillus cereus metallo beta lactamase Bc2 assessed as residual enzyme activity at 100 uM

Sequence of Beta-lactamase (Aeromonas hydrophila) (Q44079 as listed by the source): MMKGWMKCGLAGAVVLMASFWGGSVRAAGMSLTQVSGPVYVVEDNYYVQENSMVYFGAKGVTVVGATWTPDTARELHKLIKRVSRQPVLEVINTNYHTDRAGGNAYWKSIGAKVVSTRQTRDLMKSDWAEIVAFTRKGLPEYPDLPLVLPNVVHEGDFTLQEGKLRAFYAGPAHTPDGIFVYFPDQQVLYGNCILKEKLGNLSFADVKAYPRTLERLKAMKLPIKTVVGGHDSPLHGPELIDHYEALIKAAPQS

Q: With CC(O)[C@H]1C(=O)N2C(C(=O)O)=C(SCCNC=N)C[C@H]12 (single isomer, unassigned) as the compound, how does the Ratio [1] read?
A: Its Ratio is 0.78 µM⁻¹ s⁻¹.

Q: And the Ratio [2]?
A: Its Ratio is 0.44 µM⁻¹ s⁻¹.

Q: What about the Ratio [3] of the same compound?
A: Its Ratio is 1.7 µM⁻¹ s⁻¹.

Q: And the Ratio [4]?
A: Its Ratio is 1.8 µM⁻¹ s⁻¹.

Q: Which results are given for O=C(O)c1ccc(C(=O)O)nc1?
A: Activity [5]: 97%; Activity (Fluoribacter gormanii): 80%; Activity [6]: 99%; Activity [7]: 81%; Activity [8]: 94%; Activity [9]: 97%; Activity (Bacillus cereus): 99%

Q: For O=C(O)c1ccncc1C(=O)O, which Activity [5] is on record?
A: Its Activity is 100%.

Q: What about the Activity (Fluoribacter gormanii) of the same compound?
A: Its Activity is 93%.

Q: And the Activity [6]?
A: The Activity was 91%.

Q: What about the Activity [7] of the same compound?
A: Its Activity is 88%.

Q: And the Activity [8]?
A: The Activity was 97%.

Q: And the Activity [9]?
A: Its Activity is 92%.

Q: And the Activity (Bacillus cereus)?
A: The Activity was 97%.

Q: What does the source list for O=C(O)c1ccccn1?
A: Activity [5]: 59%; Activity (Fluoribacter gormanii): 62%; Activity [6]: 31%; Activity [7]: 54%; Activity [8]: 29%; Activity [9]: 80%; Activity (Bacillus cereus): 95%

Q: For O=C(O)c1cccc(C(=O)O)n1, which Activity [5] is on record?
A: Its Activity is 88%.

Q: What about the Activity (Fluoribacter gormanii) of the same compound?
A: Its Activity is 77%.

Q: And the Activity [6]?
A: Its Activity is 2%.

Q: And the Activity [7]?
A: The Activity was 72%.

Q: What about the Activity [8] of the same compound?
A: The Activity was 92%.

Q: And the Activity [9]?
A: The Activity was 96%.

Q: What about the Activity (Bacillus cereus) of the same compound?
A: The Activity was 95%.

Q: Which Activity [5] does the source give for O=C(O)c1ccnc(C(=O)O)c1 here?
A: The Activity was 90%.

Q: What about the Activity (Fluoribacter gormanii) of the same compound?
A: The Activity was 65%.

Q: And the Activity [6]?
A: Its Activity is 94%.

Q: And the Activity [7]?
A: The Activity was 78%.

Q: What about the Activity [8] of the same compound?
A: Its Activity is 78%.

Q: And the Activity [9]?
A: Its Activity is 98%.

Q: What about the Activity (Bacillus cereus) of the same compound?
A: The Activity was 97%.

Q: With O=C(O)c1cccnc1C(=O)O as the compound, how does the Activity [5] read?
A: The Activity was 73%.

Q: What about the Activity (Fluoribacter gormanii) of the same compound?
A: Its Activity is 62%.

Q: What about the Activity [6] of the same compound?
A: Its Activity is 89%.

Q: What about the Activity [7] of the same compound?
A: Its Activity is 67%.

Q: And the Activity [8]?
A: The Activity was 93%.

Q: What about the Activity [9] of the same compound?
A: The Activity was 106%.

Q: And the Activity (Bacillus cereus)?
A: Its Activity is 98%.
